# Compound activity from PubChem.
# XBP1 UPR activ – activators of adaptive arm of unfolded protein response (XBP1) | CHO-XBP1 luciferase reporter, IRE1-XBP1 UPR activation, luminescence; percent of tunicamycin response, DMSO as zero | activation, % at 20 µM | 0.33% of 330,000 active | AID 463104;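 active = versus positive control, 20 µM dose yields 30% or more activation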;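 also: 100% = tunicamycin at 10 µg/mL and 0% = DMSO only wells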
#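 Material: CHO-XBP1 cells stably carrying IRE1-XBP1-driven luciferase reporter | Medium: F12 with 10% serum | Compound dosing: 20 µM single concentration, DMSO 1% | Incubation: Overnight seeding at 37 °C, 6 h compound treatment at 37 °C | Detection: Steady-Glo luminescence read | Read-out basis: % activation of reporter signal versus tunicamycin and DMSO controls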
# CRFBP-R2 block – blocks CRF-induced signaling of the CRF-BP/CRF-R2 complex | HEK293 CRF-R2/CRF-BP, CRF-induced calcium fluorescence | 0.59% of 350,000 active | AID 588475 | inhibition, % at 11.8 µM;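 active = inhibition of the ligand-induced calcium signal above about 50% at the single tested concentration, limit read from the data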
# 697 NFkB inh – inhibitors of the PMA/ionomycin-induced NF-kB reporter in 697 B cells. 697 B-cell NF-kB luciferase reporter, 16 h. inhibition, % at 4 µM. 0.33% of 330,000 active. AID 435022; in the data active = inhibition above about 35%
# UPR CHOP act – activators of apoptotic arm of unfolded protein response (CHOP). CHO-CHOP luciferase reporter, UPR activation, luminescence; percent of tunicamycin response over DMSO baseline. activation, % at 10 µM. 0.34% of 330,000 active. AID 449763;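 active = at 10 µM dose, activation of 40% or more, normalized to positive control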;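 also: 100% = tunicamycin at 10 µg/mL and 0% = DMSO alone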
#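 assay system = CHO CHOP reporter cells | amount = 500 CHO-CHOP cells per well | buffer or medium = F12 with 10% FBS | incubation = 16-18 h cell attachment, then 6 h compound exposure, 37 °C | detection = luminescence read with Steady-Glo | read-out = percent activation relative to tunicamycin control | controls = tunicamycin high control, DMSO low control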
# Jurkat NFkB inh – lowers PMA/ionomycin-induced NF-kB signal in Jurkat cells | PMA/ionomycin-induced NF-kB luciferase reporter, luminescence | inhibition, % at 4 µM | 0.53% of 330,000 active | AID 435003; in the data active = inhibition above about 50%
# 697 NFkB conf – inhibitors of the PMA/ionomycin-induced NF-kB reporter in 697 B cells, retest. shares compounds with 697 NFkB inh. 697 B-cell NF-kB luciferase, 16 h. inhibition, % at 4 µM. 35% of 2,000 active; in the data active = inhibition mostly above about 28%, no sharp cut-off; inactive = mostly below about 22%
# CHOP UPR conf – confirmation of apoptotic unfolded protein response (CHOP) activators | shares compounds with UPR CHOP act | CHO-CHOP cells, CHOP-luciferase reporter luminescence; percent of tunicamycin response, DMSO as zero | activation, % at 10 µM | 64% of 1,000 active | AID 463112; in the data active = activation above about 33%;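 also: 0% = DMSO wells and 100% = tunicamycin 10 µg/mL wells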
# XBP1 UPR conf – adaptive UPR (XBP1) activation, confirmed; CHO-XBP1 IRE1-XBP1 luciferase reporter, luminescence; shares compounds with XBP1 UPR activ; 63% of 1,000 active; activation, % at 20 µM;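 active = reporter signal at least 30% of the positive control's activation in two or more of four replicate wells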;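 also: plate controls were DMSO negative control for no effect and tunicamycin 10 µg/mL positive control for full effect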
# Starred values were filed as active, the others as inactive; / = no result given; ! = a repeat was not active. Rows were chosen to be rich in hits. Some 1.8% of all compounds tested hit in one or more screens of this group.
SMILES,XBP1 UPR activ,CRFBP-R2 block,697 NFkB inh,UPR CHOP act,Jurkat NFkB inh,CHOP UPR conf,others
CCN(CC)S(=O)(=O)c1ccc(C(C)NC(=O)C2CCCN2C(=O)c2cccs2)cc1 (centres undefined),-1.5,5.0,1.2,0.6,4.9,/,
Oc1[nH]c2ccccc2c1N=Nc1nc(Nc2ccccc2)nc(N2CCOCC2)n1,86.0*,-4.0,53.2*,11.6,-2.2,/,697 NFkB conf=52.0*;XBP1 UPR conf=8.5
CCCCn1c(NC(C)=O)c(C#N)c2nc3ccccc3nc21,3.5,-40.9,14.0,-0.3,6.7,/,
CCn1c2c(c(=N)c3c1CCC3)CCCC2,-3.2,4.2,-8.7,-1.3,41.3,/,
CCOC(=O)C(=Cc1ccc(-n2ccnc2)cc1)C(=O)OCC,-4.3,9.6,-25.5,188.2*,3.5,142.1*,
COc1ccc(N2CCN(C(=O)COC(=O)CCc3ccccc3)CC2)cc1,2.2,4.3,16.5,0.9,14.2,/,
CCOc1cc(/C=N/NC(=O)c2ccc(NC(=O)C3CC3)cc2)ccc1O,-2.9,14.4,38.5*,-0.3,22.0,/,697 NFkB conf=19.3
CC1CCCCC12NC(=O)N(CC(=O)Nc1ccc(N3CCCCC3)cc1)C2=O (centres undefined),-2.8,4.4,-10.0,-1.0,-3.2,/,
Oc1ccc(CCc2ccccn2)cc1,/,15.9,/,/,/,/,
Cc1cc(NC(=O)c2ccccc2NS(=O)(=O)c2c(C)c(C)cc(C)c2C)no1,0.1,-17.5,3.1,-1.7,1.2,/,
COc1ccccc1CNS(=O)(=O)c1ccc(-n2cnnn2)c(OC)c1,-4.4,5.2,11.9,-0.1,13.7,/,
CCNc1nc(C)c2cc(Br)c(=O)n(CC)c2n1,6.5,-26.7,41.4*,-4.1,26.2,/,697 NFkB conf=40.1*
O=C(CCCC(=O)c1ccc(F)cc1)c1ccc(F)cc1,0.6,9.2,-59.9,6.5,-78.5,/,
Cc1[nH]c2ccccc2c1/C=N/NC(=O)c1cccs1,4.0,26.2,27.7,0.5,-30.1,/,
Oc1ccc(/C=N/N=C/c2ccc(O)c(O)c2)cc1O,28.3,3.2,-97.2,66.7*,43.8,9.2,
Cc1ccc2nc(NC(=O)CSCC(=O)OCC(=O)c3ccc(Br)cc3)sc2c1,-2.7,-37.4,64.5*,-6.6,40.5,/,697 NFkB conf=54.0*
Oc1ccc(/C=N/N(c2ccccc2)c2ccccc2)cc1O,8.6,-4.9,-26.3,107.0*,8.9,32.6*,
Cc1ccc(-c2c[n+]3c(n2-c2ccccc2)SCC3)cc1,-0.6,13.1,38.7*,-0.5,34.2,/,697 NFkB conf=42.2*
CN(C(=O)c1cccc(NC(=O)Cc2ccc(NC(=O)C3CCN(C(=O)c4ccccc4)CC3)cc2)c1)C1CCCCC1,/,22.6,/,/,/,/,
COc1ccc(NC(=O)c2ccc(COc3ccccc3Br)o2)cc1OC,0.7,-7.6,42.7*,-1.6,1.8,/,697 NFkB conf=5.4
Cc1sc2ncnc(Sc3ccccc3C(=O)Nc3ccc(Br)cc3)c2c1C,4.0,1.6,-30.3,1.6,-5.1,/,
COC(=O)c1cnc(N)s1,/,-1.3,/,/,/,/,
CCCC[n+]1ccn(-c2nc3ccccc3nc2[N-]S(=O)(=O)c2ccc(Br)cc2)c1,-3.5,-6.5,36.7*,1.4,9.9,/,697 NFkB conf=16.1
CC[C@H]1C=C[C@@H](C(C(=O)OC)C(=O)OC)CN1C(C)=O,/,1.5,/,/,/,/,
COc1cc(/C=C/c2ccc3cccc(O)c3n2)cc(Cl)c1OC,66.0*,3.0,-323.6,18.6,31.4,/,697 NFkB conf=-249.1;XBP1 UPR conf=16.9
SMILES,XBP1 UPR activ,CRFBP-R2 block,697 NFkB inh,UPR CHOP act,Jurkat NFkB inh,CHOP UPR conf,others
CCOC(=O)CCNC(=O)Nc1cc2nc(C)n(Cc3cccc(Cl)c3)c2nc1C,-1.2,-7.4,-19.3,-0.4,-10.3,/,
CCOCCCNC(=S)N1CCC(C(=O)c2ccc3c(c2)OCCO3)CC1,-3.0,-1.7,101.4*,1.7,-7.1,/,697 NFkB conf=18.9
CN(C)C(=O)CCc1ccc2c3c([nH]c2c1)[C@]1(CCc2ccccc2)[C@@H](C(=O)N2CCCCC2)C[C@H](CC(=O)NCc2ccco2)C(=O)N1CC3,33.4*,13.7,39.1*,39.9,/,/,697 NFkB conf=23.9;XBP1 UPR conf=1.7
O=C(NNC(=O)C12CC3CC(CC(C3)C1)C2)c1cccc(O)c1,-0.2,2.1,43.9*,1.9,7.3,/,697 NFkB conf=45.4*
Cc1ccc(-c2cn(-c3ccccc3)c3[n+]2CCCS3)cc1,-1.6,11.3,56.4*!,0.8,39.8,/,697 NFkB conf=35.5*
CCC1CCCCN1CCCNC(=O)Cn1c2ccccc2c2nc(=O)cc(C)n21 (centres undefined),-1.5,-6.5,-11.4,-1.7,10.6,/,
C=C1C(=O)C=C[C@]2(C)C[C@@H]3OC(=O)[C@](C)(O)[C@H]3C[C@@H]12,2.6,30.7,-314.2,58.8*,42.3,55.9*,697 NFkB conf=-198.2
Cc1cc(C)cc(NC(=O)/C(C#N)=C/c2cn(CC(=O)NCc3ccco3)c3ccccc23)c1,151.8*,13.3,41.0*,276.5*,1.8,44.0*,697 NFkB conf=-9.4;XBP1 UPR conf=295.1*
Cc1ccc(Nc2nc(NCc3ccco3)c3ccccc3n2)cc1,61.4*,-15.0,-283.1,22.0,-51.3,/,697 NFkB conf=-252.7;XBP1 UPR conf=72.3*
CCCCn1nc(C(=O)N(C)Cc2nc3ccccc3c(=O)[nH]2)c2ccccc2c1=O,/,-8.1,/,/,/,/,
COc1cccc(C(=O)Nc2c3c(nn2-c2ccc(Cl)cc2)CS(=O)(=O)C3)c1OC,0.9,-0.2,-55.2,0.0,-9.2,/,
CC1CN(C(=O)CCC(=O)NC2CCCCC2)c2ccccc2S1 (centres undefined),-2.8,11.2,7.1,-0.8,-1.6,/,
Cn1c(=O)c2c(SCC(=O)Nc3ccccc3F)nc(-c3ccccc3F)nc2n(C)c1=O,355.0*,-6.7,47.6*,55.4*,7.2,100.6*,697 NFkB conf=12.2*;XBP1 UPR conf=72.7*
COc1ccc(-c2cn3ccccc3n2)cc1,-4.3,-5.6,-133.2,-2.7,-122.4,/,
O=C(NCC(c1ccco1)N1CCc2ccccc21)c1ccccc1F (centres undefined),-1.9,19.4,-8.8,1.7,-4.0,/,
Cc1ccc(NS(=O)(=O)c2ccc(C)c(C(=O)Nc3ccc(S(=O)(=O)Nc4onc(C)c4C)cc3)c2)cc1,/,-4.2,/,/,/,/,
